{"source": "ChEMBL document CHEMBL1146561", "about": "“New sesterterpene sulfates from the sponge Darwinella australensis” (J Nat Prod, 2003)", "key": {"[1]": {"tested_on": "Staphylococcus aureus", "assay": "Antimicrobial activity against Staphylococcus aureus at 25 ug by paper-disk method", "type": "functional", "conditions": "read-out: IZ", "outline": "(§1)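 Paper-disk diffusion assay with 25 μg of sample applied. Activity was read as the diameter of the inhibition zone in mm.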"}, "[2]": {"tested_on": "Streptococcus sp.", "assay": "Antimicrobial activity against Streptococcus sp. at 25 ug by paper-disk method", "type": "functional", "conditions": "read-out: IZ", "outline": "as §1"}, "[3]": {"tested_on": "K562", "assay": "Cytotoxicity against human K562 cells by MTT assay", "type": "functional", "conditions": "read-out: LC50 (the source's name)", "outline": "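Human leukemia K562 line; viability by MTT method; activity expressed as LC50 in μg/mL.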"}, "[4]": {"tested_on": "Candida albicans", "assay": "Antimicrobial activity against Candida albicans at 25 ug by paper-disk method", "type": "functional", "conditions": "read-out: IZ", "outline": "as §1"}, "[5]": {"tested_on": "Bacillus subtilis", "assay": "Antimicrobial activity against Bacillus subtilis at 25 ug by paper-disk method", "type": "functional", "conditions": "read-out: IZ", "outline": "as §1"}, "[6]": {"tested_on": "Escherichia coli", "assay": "Antimicrobial activity against Escherichia coli at 25 ug by paper-disk method", "type": "functional", "conditions": "read-out: IZ", "outline": "as §1"}, "[7]": {"assay": "Inhibition of cell division in sea urchin fertilized egg", "type": "functional, Strongylocentrotus intermedius", "outline": "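Fertilized eggs of the sea urchin Strongylocentrotus intermedius were scored for inhibition of cell division. IC50 is expressed in μg/mL.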"}}, "data": [{"smiles": "C[C@H]1CC[C@H]2C(=CC(=O)CC2(C)C)[C@@]1(C)CCC(CCCc1ccoc1)COS(=O)(=O)[O-].[Na+]", "note": "(stereo not given in full) [HALISULPHATE 8]", "values": [{"measurement": "zone of inhibition at 25 µg/disc", "setting": "[1]", "value": "< 3", "unit": "mm"}, {"measurement": "zone of inhibition at 25 µg/disc", "setting": "[2]", "value": "< 3", "unit": "mm"}, {"measurement": "CC50", "setting": "[3]", "value": "> 100", "unit": "µg/mL"}, {"measurement": "zone of inhibition at 25 µg/disc", "setting": "[4]", "value": "< 3", "unit": "mm"}, {"measurement": "zone of inhibition at 25 µg/disc", "setting": "[5]", "value": "< 3", "unit": "mm"}, {"measurement": "zone of inhibition at 25 µg/disc", "setting": "[6]", "value": "< 3", "unit": "mm"}]}, {"smiles": "C[C@H]1CC[C@H]2C(=CCCC2(C)C)[C@@]1(C)CCC(CCCC1=CC(=O)OC1)COS(=O)(=O)[O-].[Na+]", "note": "(stereo not given in full) [HALISULPHATE 9]", "values": [{"measurement": "IC50", "setting": "[7]", "value": 50, "unit": "µg/mL"}, {"measurement": "zone of inhibition at 25 µg/disc", "setting": "[1]", "value": "< 3", "unit": "mm"}, {"measurement": "zone of inhibition at 25 µg/disc", "setting": "[2]", "value": "< 3", "unit": "mm"}, {"measurement": "CC50", "setting": "[3]", "value": "> 100", "unit": "µg/mL"}, {"measurement": "zone of inhibition at 25 µg/disc", "setting": "[4]", "value": "< 3", "unit": "mm"}, {"measurement": "zone of inhibition at 25 µg/disc", "setting": "[5]", "value": "< 3", "unit": "mm"}, {"measurement": "zone of inhibition at 25 µg/disc", "setting": "[6]", "value": "< 3", "unit": "mm"}]}, {"smiles": "COC1C=C(CCCC(CC[C@]2(C)C3=CCCC(C)(C)[C@H]3CC[C@@H]2C)COS(=O)(=O)[O-])C(=O)O1.[Na+]", "note": "(stereo not given in full) [HALISULPHATE 10]", "values": [{"measurement": "IC50", "setting": "[7]", "value": 35, "unit": "µg/mL"}, {"measurement": "zone of inhibition at 25 µg/disc", "setting": "[1]", "value": "< 3", "unit": "mm"}, {"measurement": "zone of inhibition at 25 µg/disc", "setting": "[2]", "value": "< 3", "unit": "mm"}, {"measurement": "CC50", "setting": "[3]", "value": "> 100", "unit": "µg/mL"}, {"measurement": "zone of inhibition at 25 µg/disc", "setting": "[4]", "value": "< 3", "unit": "mm"}, {"measurement": "zone of inhibition at 25 µg/disc", "setting": "[5]", "value": "< 3", "unit": "mm"}, {"measurement": "zone of inhibition at 25 µg/disc", "setting": "[6]", "value": "< 3", "unit": "mm"}]}]}
